# Measurements reported in ChEMBL document CHEMBL1125728, “Dopamine autoreceptor agonists as potential antipsychotics. 2. (Aminoalkoxy)-4H-1-benzopyran-4-ones” (J Med Chem, 1991).
# Calls of active or inactive are those of the source. The calls are words filed in the database; no cut-off is given here.
# What was measured:
# [1] = target: Dopamine receptor (Rattus norvegicus) (UniProt P25115+P19020+P30729+P18901+P61169); experiment: Inhibitory binding activity against dopamine receptor in rat striatal membranes using [3H]HAL as the radioligand.; assay type: cell membranes; set-up: concentration or dose not given beside the values; settings: Striatum; Membrane; concentration not given here
# In short: (§1)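 [3H]Haloperidol displacement from rat striatal DA receptors, run in duplicate. IC50 obtained by nonlinear regression from four to five concentrations.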
# [2] = test system: Rattus norvegicus; experiment: Percentage of rats showing signs of stereotyped behavior at 30 mg/kg subcutaneous dose and animals observed for 30 min postdose.; assay type: functional
# [3] = test system: Rattus norvegicus; experiment: Percentage of rats showing signs of stereotyped behavior at 30 mg/kg subcutaneous dose and followed 1 hr later by 10 mg/kg sc of SKF-38393 and animals observed for 30 min postdose before being; assay type: functional
# In short: (§2)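 Naive rats, six per dose, received compound, then SKF 38393 (10 mg/kg sc) 1 h later. They were rated for repetitive rearing, head-swaying, sniffing, licking and gnawing of at least 5 s duration. Result given as the percentage of rats showing stereotypy.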
# [4] = test system: Rattus norvegicus; experiment: Compound tested for its effective dose to inhibit rat locomotor activity after sc administration of the compound.; assay type: functional
# In short: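 Rats dosed sc, with locomotor activity recorded for 30 min immediately after dosing. ED50 generated from four to five doses using 5–12 animals per dose, reported with ±95% confidence limits.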
# [5] = test system: Rattus norvegicus; experiment: Compound tested for its effect on reversal of 6-OHDA induced depression in rats after sc administration.; assay type: functional
# In short: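 Rats lesioned at least 1 month earlier with 6-OHDA (20 μg icv) plus pargyline (50 mg/kg ip) and desipramine (25 mg/kg ip), giving about 90% brain DA depletion. Drug given sc, then locomotor activity recorded for 30 min from dosing. ED200 estimated from three or four doses, six rats per dose.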
# [6] = test system: Rattus norvegicus; experiment: Compound tested for % inhibition of DA neuronal firing at an intraperitoneal dose of 2.5 mg/kg.; assay type: functional; settings: ip
# [7] = test system: Rattus norvegicus; experiment: Compound tested for % reversal of DOPA accumulation at an intraperitoneal dose of 30 mg/kg.; assay type: functional
# In short: (§3)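 Rats dosed 1 h before sacrifice, with GBL (750 mg/kg ip) at 30 min and NSD 1015 (100 mg/kg ip) at 25 min before sacrifice. Striatal DOPA measured by HPLC with electrochemical detection. Value is percent reversal of the GBL-induced DOPA rise.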
# [8] = test system: Mus musculus; experiment: Inhibition of mouse intraperitoneally.; assay type: functional; settings: ip
# In short: (§4)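 Inhibition of exploratory locomotor activity, scored together with motor coordination (ataxia). ED50 generated from four to five doses, with 5–12 animals per dose.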
# [9] = Compound was tested for its inhibition of Sidman avoidance after peroral administration in Squirrel monkeys.; assay type: functional; settings: po
# In short: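 Sidman avoidance in mature squirrel monkeys, oral dosing. ED50 ± SEM generated from three doses, four animals per dose.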
# [10] = Compound tested for its liability for extrapyramidal side effects (EPS) in terms of no. of animals showing signs of EPS/no. of animals tested upon peroral administration at a dose of 2.5 mg/Kg; 3/3; assay type: functional
# [11] = test system: Rattus norvegicus; experiment: Effect on DOPA accumulation level at an intraperitoneal dose of 30 mg/kg in rat.; assay type: functional
# [12] = test system: Rattus norvegicus; experiment: Compound tested for % reversal of DOPA accumulation at an intraperitoneal dose of 30 mg/kg. Negative value in parenthesis indicates further % increase in DOPA levels over GBL-induced increase.; assay type: functional; in short: as §3
# [13] = target: Dopamine receptor; experiment: Compound was tested for inhibitory binding activity against Dopamine receptor in rat striatal membranes using [3H]HAL as the radioligand.; assay type: cell membranes, Striatum, Membrane; in short: as §1
# [14] = test system: Rattus norvegicus; experiment: Inhibition of rat locomotor activity after being administered perorally.; assay type: functional; settings: po; in short: as §4
# [15] = test system: Rattus norvegicus; experiment: Compound tested for % reversal of DOPA accumulation at an intraperitoneal dose of 30 mg/kg; Inactive; assay type: functional, organism-based; set-up: dose 30 mg/kg; in short: as §3
# [16] = test system: Rattus norvegicus; experiment: Percentage of rats showing signs of stereotyped behavior at 30 mg/kg peroral dose and animals observed for 60 min postdose.; assay type: functional; settings: route oral
# [17] = test system: Rattus norvegicus; experiment: Percentage of rats showing signs of stereotyped behavior at 30 mg/kg peroral dose and followed 1 hr later by 10 mg/kg sc of SKF-38393 and animals observed for 60 min postdose before being; assay type: functional; in short: as §2
# [18] = test system: Rattus norvegicus; experiment: Compound was tested for inhibition of […] locomotor activity after being administered perorally.; assay type: functional; settings: po
# In short: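 Mice dosed orally and scored for inhibition of exploratory locomotor activity, with motor coordination (ataxia) also checked. ED50 generated from four to five doses using 5–12 animals per dose.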
# [19] = test system: Rattus norvegicus; experiment: Effect on DOPA accumulation level at an intraperitoneal dose of 0.5 mg/kg in rat; assay type: functional
# [20] = test system: Rattus norvegicus; experiment: Percentage of rats showing signs of stereotyped behavior at 0.3 mg/kg subcutaneous dose and animals observed for 60 min postdose.; assay type: functional
# [21] = test system: Mus musculus; experiment: Compound was tested for inhibition of mouse locomotor activity after being administered intraperitoneally.; settings: ip
# [22] = test system: Rattus norvegicus; experiment: Percentage of rats showing signs of stereotyped behavior at 15 mg/kg peroral dose and followed 1 hr later by 10 mg/kg sc of SKF-38393 and animals observed for 60 min postdose before being; assay type: functional
# In short: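 Part 2: oral dose given to naive rats, six per dose, followed 1 h later by SKF 38393 (10 mg/kg sc). Stereotypy (repetitive rearing, head-swaying, sniffing, licking, gnawing lasting ≥5 s) rated over 60 min. Reported as percent of rats affected.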
# [23] = test system: Rattus norvegicus; experiment: Percentage of rats showing signs of stereotyped behavior at 110 mg/kg peroral dose and animals observed for 60 min postdose.; assay type: functional; settings: route oral
# [24] = test system: Rattus norvegicus; experiment: Percentage of rats showing signs of stereotyped behavior at 55 mg/kg peroral dose and followed 1 hr later by 10 mg/kg sc of SKF-38393 and animals observed for 60 min postdose before being; assay type: functional; in short: as §2
smiles,measurement,setting,value
O=c1ccoc2cc(OCCCN3CCN(c4cccc(O)c4)CC3)ccc12,inhibition,[1],29%
"CCCN1CCCC(c2ccccc2)C1 (single isomer, unassigned; (+))",Animals,[2],16%
same,Animals,[3],100%
same,ED50,[4],3 mg/kg
same,ED200,[5],0.48 mg/kg
O=c1ccoc2cc(OCCCN3CCN(c4ccccc4)CC3)ccc12,inhibition,[1],20%
same,inhibition in vivo at 2.5 mg/kg,[6],68%
same,Reversal,[7],56%
CCN(CCCOc1ccc2c(=O)ccoc2c1)CCCc1ccccc1,inhibition,[1],26%
same,ED50,[8],> 30 mg/kg
O=c1ccoc2cc(OCCCCN3CCN(c4ccccc4)CC3)ccc12,inhibition,[1],74%
same,Reversal,[7],63%
CSc1ccc2c(c1)N(CCC1CCCCN1C)c1ccccc1S2 (configuration not stated) [THIORIDAZINE],ED50,[9],3.9 mg/kg
same,EPS,[10],3
O=c1ccoc2cc(OCCCN3CCN(c4ccc(F)cc4)CC3)ccc12,inhibition,[1],24%
same,DOPA level,[11],1.36 µg/g
same,Reversal,[12],-42%
O=C1CN(CCCOc2ccc3c(=O)ccoc3c2)CC(=O)N1c1ccccc1,inhibition,[1],0%
same,ED50,[8],> 30 mg/kg
Cc1cccc(N2CCN(CCCOc3ccc4c(=O)ccoc4c3)CC2)c1C,inhibition,[1],0%
Nc1cccc(OCCCN2CCN(c3ccccc3)CC2)c1,ED50,[8],1.3 mg/kg
O=c1ccoc2ccc(OCCCCN3CCN(c4ncccn4)CC3)cc12,IC50,[13],349 nM
same,ED50,[8],3.6 mg/kg
same,inhibition in vivo at 2.5 mg/kg,[6],100%
same,Reversal,[7],100%
same,ED50,[14],8.2 mg/kg
Cc1cccc(N2CCN(CCCOc3ccc4c(=O)ccoc4c3)CC2)c1,inhibition,[1],38%
same,% reversal,[15],inactive
O=c1ccoc2cc(OCCCN3CCN(c4ncccn4)CC3)ccc12,inhibition,[1],0%
same,ED50,[8],12.4 mg/kg
same,ED50,[14],15.6 mg/kg
O=c1ccoc2cc(OCCCN3CCCN(c4ccccc4)CC3)ccc12,IC50,[13],884 nM
same,ED50,[8],> 30 mg/kg
O=c1ccoc2cc(OCCCN3CCN(c4ccc(Cl)cc4)CC3)ccc12,inhibition,[1],10%
same,% reversal,[15],inactive
O=c1ccoc2cc(OCCCN3CCc4c(oc5ccccc45)C3)ccc12,inhibition,[1],8%
same,ED50,[8],13.5 mg/kg
same,Reversal,[7],29%
same,ED50,[14],> 30 mg/kg
Cc1ccccc1N1CCN(CCCOc2ccc3c(=O)ccoc3c2)CC1,inhibition,[1],29%
same,% reversal,[15],inactive
same,ED50,[14],> 30 mg/kg
O=c1ccoc2cc(OCCCN3CCC=C(c4ccccc4)C3)ccc12,IC50,[13],243 nM
same,ED50,[8],30.3 mg/kg
C1=C(c2ccccc2)CCN(CCCCc2c[nH]c3ccccc23)C1,ED50,[8],0.1 mg/kg
same,Animals,[16],0%
same,Animals,[17],0%
same,ED50,[4],4.69 mg/kg
same,ED200,[5],0.29 mg/kg
same,ED50,[18],4.8 mg/kg
O=c1ccoc2cc(OCCCN3CCN(c4ccccc4Cl)CC3)ccc12,inhibition,[1],59%
O=C(CCCN1CCC(O)(c2ccc(Cl)cc2)CC1)c1ccc(F)cc1 [HALOPERIDOL],DOPA level,[19],2.72 µg/g
CN1CCc2cccc3c2[C@H]1Cc1ccc(O)c(O)c1-3 [APOMORPHINE],ED50,[8],6.4 mg/kg
same,Animals,[20],100%
same,ED50,[4],0.03 mg/kg
same,ED200,[5],0.005 mg/kg
same,inhibition in vivo at 2.5 mg/kg,[6],100%
same,Reversal,[7],104%
same,ED50,[21],> 30 mg/kg
Cc1ccc(N2CCN(CCCOc3ccc4c(=O)ccoc4c3)CC2)cc1C,inhibition,[1],41%
same,Reversal,[7],-29%
O=c1ccoc2cc(OCCCN3CCN(c4cnccn4)CC3)ccc12,inhibition,[1],17%
same,ED50,[8],26.3 mg/kg
COc1ccc(N2CCN(CCCOc3ccc4c(=O)ccoc4c3)CC2)cc1,inhibition,[1],25%
O=c1ccoc2cc(OCCCN3CCc4ccccc4C3)ccc12,inhibition,[1],50%
same,ED50,[8],30 mg/kg
O=c1ccoc2cccc(OCCCN3CCN(c4ccccc4)CC3)c12,inhibition,[1],9%
same,% reversal,[15],inactive
same,ED50,[14],> 30 mg/kg
COc1ccccc1N1CCN(CCCOc2ccc3c(=O)ccoc3c2)CC1,inhibition,[1],48%
O=c1ccoc2cc(OCCCN3CCc4[nH]c5ccc(F)cc5c4C3)ccc12,ED50,[8],7.5 mg/kg
same,Reversal,[7],-44%
same,ED50,[14],5.5 mg/kg
O=c1ccoc2cc(OCCCN3CCN(c4cccc(Cl)c4)CC3)ccc12,inhibition,[1],35%
same,Reversal,[12],-26%
O=c1ccoc2cc(OCCCN3CCN(c4ccc(Cl)c(Cl)c4)CC3)ccc12,inhibition,[1],23%
same,ED50,[8],14 mg/kg
O=c1ccoc2ccc(OCCCCN3CCN(c4ccccc4)CC3)cc12,inhibition,[1],73%
same,Animals,[22],0%
same,Animals,[16],0%
same,inhibition in vivo at 2.5 mg/kg,[6],94%
same,Reversal,[7],84%
O=c1ccoc2cc(OCCCN3CC=C(c4ccccc4)CC3)ccc12,Animals,[23],0%
same,Animals,[24],0%
same,inhibition in vivo at 2.5 mg/kg,[6],90%
same,Reversal,[7],54%
same,ED50,[14],5.5 mg/kg
O=c1ccoc2cc(OCCCN3CCN(Cc4ccccc4)CC3)ccc12,inhibition,[1],31%
same,ED50,[8],> 30 mg/kg
O=c1ccoc2cc(OCCCN3CCC(c4ccccc4)CC3)ccc12,inhibition,[1],40%
Cc1ccc(N2CCN(CCCOc3ccc4c(=O)ccoc4c3)CC2)cc1,inhibition,[1],36%
same,% reversal,[15],inactive
